The source of these data is ChEMBL document CHEMBL4616681, “Discovery of 3-Pyridyl Isoindolin-1-one Derivatives as Potent, Selective, and Orally Active Aldosterone Synthase (CYP11B2) Inhibitors” (J Med Chem, 2020).

For data set [1], the target named is T1, Cytochrome P450 11B2, mitochondrial (Homo sapiens, UniProt P19099).
T1 sequence (P19099 whole entry): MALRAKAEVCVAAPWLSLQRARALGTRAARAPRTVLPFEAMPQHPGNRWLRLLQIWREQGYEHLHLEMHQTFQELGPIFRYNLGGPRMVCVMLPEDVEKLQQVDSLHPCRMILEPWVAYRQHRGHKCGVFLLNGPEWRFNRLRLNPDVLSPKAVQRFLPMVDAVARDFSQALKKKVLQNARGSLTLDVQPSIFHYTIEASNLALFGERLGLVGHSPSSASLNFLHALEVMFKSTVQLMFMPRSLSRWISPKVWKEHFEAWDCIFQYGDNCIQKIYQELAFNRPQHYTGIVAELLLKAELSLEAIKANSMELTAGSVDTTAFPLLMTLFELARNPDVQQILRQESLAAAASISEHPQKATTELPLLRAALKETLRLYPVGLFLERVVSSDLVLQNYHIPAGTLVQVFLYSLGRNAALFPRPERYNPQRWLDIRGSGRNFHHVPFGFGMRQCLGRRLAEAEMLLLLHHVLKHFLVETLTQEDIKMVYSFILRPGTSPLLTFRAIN
Briefly: Inhibition of human CYP11B2 expressed in human renal leiomyoblastoma cells harboring FDXR/FDX using 1-deoxycorticosterone as substrate by HTRF assay. The format is cell-based. The method in brief: (§1)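 Cells with endogenous FDXR/FDX and no detectable CYP11B activity, stably transfected (CMV promoter, neomycin selection, G-418 400 µg/mL) with CYP11B1 or CYP11B2 of the named species. Assayed in DMEM/F12 with 2.5% charcoal-treated FCS. Substrate 1 µM 11-deoxycorticosterone (B2) or 11-deoxycortisol (B1), 16 hr. Aldosterone or cortisol in supernatant measured by HTRF. IC50 from 4-parameter MMF fit; selectivity factor is the B1/B2 IC50 ratio.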
Background: Time-resolved FRET reads energy transfer from a long-lived donor to a nearby acceptor.

In data set [2] the target is T2, Cytochrome P450 11B1, mitochondrial (Homo sapiens, UniProt P15538).
T2 sequence (P15538 whole entry): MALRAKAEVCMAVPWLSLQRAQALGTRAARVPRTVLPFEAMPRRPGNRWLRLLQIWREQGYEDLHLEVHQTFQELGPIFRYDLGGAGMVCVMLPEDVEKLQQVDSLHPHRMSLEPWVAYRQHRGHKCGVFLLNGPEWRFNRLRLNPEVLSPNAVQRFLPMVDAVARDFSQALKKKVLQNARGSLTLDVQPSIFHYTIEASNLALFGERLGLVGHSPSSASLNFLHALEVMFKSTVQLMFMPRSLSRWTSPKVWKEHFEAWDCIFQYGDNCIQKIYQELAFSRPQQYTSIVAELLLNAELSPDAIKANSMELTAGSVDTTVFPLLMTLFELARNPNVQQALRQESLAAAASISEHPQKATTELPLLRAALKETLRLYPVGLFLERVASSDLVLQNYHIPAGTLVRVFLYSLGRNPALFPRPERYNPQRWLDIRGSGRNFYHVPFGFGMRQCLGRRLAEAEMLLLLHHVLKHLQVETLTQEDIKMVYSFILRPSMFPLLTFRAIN
The data set can be described thus: Inhibition of human CYP11B1 expressed in human renal leiomyoblastoma cells harboring FDXR/FDX using 1-deoxycortisol as substrate by HTRF assay. The format is ADME, cell-based. The method in brief: as §1

Data set [3] in a line: Selectivity ratio of IC50 for human CYP11B1 expressed in human renal leiomyoblastoma cells harboring FDXR/FDX to IC50 for human CYP11B2 expressed in human renal leiomyoblastoma cells harboring FDXR/FDX. The format is cell-based. The method in brief: as §1
Data set [4] is described as follows: Intrinsic clearance in human liver microsomes preincubated for 10 mins followed by NADPH regenerating system addition and measured up to 30 mins by LC/MS-MS analysis. The format is ADME, Microsome. As to conditions: read-out: CLH. The method in brief:
(§2)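 Liver microsomes at 0.5 mg protein/mL in 100 mM potassium phosphate, pH 7.4. Compound preincubated 10 min at 37 °C. Intrinsic clearance scaled using the well-stirred liver model.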
(Microsomes from liver hold many membrane-bound enzymes, among them those of drug oxidation.)

The nature of data set [5]: Intrinsic clearance in mouse liver microsomes preincubated for 10 mins followed by NADPH regenerating system addition and measured up to 30 mins by LC/MS-MS analysis. The format is ADME, Microsome. The method in brief: as §2

Structures are written as SMILES. Some results are limits rather than exact numbers.

As for `CC(=O)N[C@@H]1CCCc2c1cncc2N1C(=O)c2ccc(Cl)cc2[C@@H]1C`, the IC50 is 0.004 µM in data set [1] and 0.081 µM in data set [2]. Besides, the Ratio IC50 in data set [3] came to 20. Also, the predicted hepatic clearance in data set [4] was less than 0.21 L/h/kg. The predicted hepatic clearance (CLH) in data set [5] is less than 1.21 L/h/kg.
As for `CC(=O)N[C@@H]1CCCc2c1cncc2N1C(=O)c2ccc(Cl)cc2[C@@H]1C1CC1`, the IC50 was 0.354 µM in data set [1] and more than 30 µM in data set [2]. The Ratio IC50 in data set [3] was more than 85.
Turning to `CCC(=O)N[C@@H]1CCCc2c1cncc2N1C(=O)c2ccc(Cl)cc2[C@H]1CC`, the figures for the IC50 in data set [1] and in data set [2] were 0.09 µM and 10.2 µM, respectively. For the same compound, in data set [3], the Ratio IC50 worked out at 114. In addition, the predicted hepatic clearance in data set [4] was less than 0.21 L/h/kg. Also, in data set [5], the predicted hepatic clearance (CLH) was 2.69 L/h/kg.
For `CC[C@H]1c2cc(Cl)ccc2C(=O)N1c1cncc2c1CCC[C@H]2NC(C)=O` the same measures were 0.097 µM, 3.63 µM, 37, less than 0.21 L/h/kg and less than 1.21 L/h/kg.
With `Cc1ccncc1C(=O)N1CC2(C1)CN(c1cncc(N3C(=O)c4ccc(Cl)cc4C3(C)C)c1)C2`, the IC50 in data set [1] came out at 0.014 µM. The Ratio IC50 in data set [3] was 1870.
`O=C(Nc1cccnc1)c1ccc(Cl)cc1F`: the IC50 in data set [1] was 0.297 µM; in data set [2] it was more than 3 µM. In addition, the Ratio IC50 in data set [3] was more than 10.
With `CC(=O)N[C@@H]1CCCc2c1cncc2N1C(=O)c2ccc(Cl)cc2[C@H]1C`, the results for the concentration for half-maximal inhibition (IC50) in data set [1] and in data set [2] were 0.13 µM and 5.14 µM, respectively. Further, the Ratio IC50 in data set [3] turned out to be 40. In data set [4], the predicted hepatic clearance is less than 0.21 L/h/kg. In addition, the predicted hepatic clearance (CLH) in data set [5] is 2.61 L/h/kg.
Regarding `Cc1cc(Cl)ccc1C(=O)Nc1cccnc1`, the figures for the IC50 in data set [1] and in data set [2] were 0.277 µM and more than 3 µM, respectively. Also, in data set [3], the Ratio IC50 is more than 11.
In the case of `CS(=O)(=O)N[C@@H]1CCCc2c1cncc2N1Cc2cc(Cl)ccc2C1=O`, the concentration for half-maximal inhibition (IC50) was 0.998 µM in data set [1] and 9.35 µM in data set [2]. For the same compound, in data set [3], the Ratio IC50 amounted to 9. Besides, in data set [4], the predicted hepatic clearance was less than 0.21 L/h/kg. In data set [5], the predicted hepatic clearance (CLH) was less than 1.21 L/h/kg.
The like results for `CC(=O)N[C@@H]1CCCc2c1cncc2N1Cc2cc(Cl)ccc2C1=O` were, in that order, 0.044 µM, 2.33 µM, 53, less than 0.21 L/h/kg and less than 1.21 L/h/kg.
Turning to `O=C1c2ccccc2CN1c1cccnc1`, the IC50 in data set [1] is 1.12 µM; in data set [2], more than 3 µM. Moreover, the Ratio IC50 in data set [3] was more than 3.
For the compound `O=C1c2ccc(Cl)cc2C(C2CC2)N1c1cccnc1` (configuration not stated), the IC50 was found to be 0.161 µM in data set [1] and 32.5 µM in data set [2]. In data set [3], the Ratio IC50 amounted to 202. Moreover, the predicted hepatic clearance in data set [4] was 0.564 L/h/kg.
As for `N#Cc1ccc(C(=O)Nc2cccnc2)cc1`, the values for the 50% inhibitory concentration (IC50) in data set [1] and in data set [2] were 0.454 µM and more than 3 µM, respectively. Besides, the Ratio IC50 in data set [3] was more than 7.
As for `CCC(=O)N[C@@H]1CCCc2c1cncc2N1C(=O)c2ccc(Cl)cc2[C@@H]1CC`, the values for the IC50 in data set [1] and in data set [2] were 0.012 µM and 0.345 µM, respectively. For the same compound, in data set [3], the Ratio IC50 worked out at 29. For the same compound, the predicted hepatic clearance in data set [4] was less than 0.21 L/h/kg. In data set [5], the predicted hepatic clearance (CLH) is less than 1.21 L/h/kg.
For `CCS(=O)(=O)N[C@@H]1CCCc2c1cncc2N1Cc2cc(Cl)ccc2C1=O` the same measures were 0.04 µM, 1.79 µM, 45, less than 0.21 L/h/kg and 1.62 L/h/kg.
With `CC(=O)N[C@H]1CCCc2c1cncc2N1Cc2cc(Cl)ccc2C1=O`, the figures for the IC50 in data set [1] and in data set [2] were 5.14 µM and 39.6 µM, respectively. Moreover, the Ratio IC50 in data set [3] turned out to be 8.
For `O=C(Nc1cccnc1)c1ccc(Cl)cc1` the same measures were 0.42 µM, more than 3 µM and more than 7.
For the compound `CCC1c2cc(Cl)ccc2C(=O)N1c1cccnc1` (configuration not stated), the IC50 amounted to 0.121 µM in data set [1] and 3.34 µM in data set [2]. Further, the Ratio IC50 in data set [3] worked out at 28. For the same compound, the predicted hepatic clearance in data set [4] is 0.396 L/h/kg. The predicted hepatic clearance (CLH) in data set [5] was 3.95 L/h/kg.
Regarding `CN(C(=O)c1ccc(C#N)cc1)c1cccnc1`, the IC50 in data set [1] and in data set [2] was more than 3 µM throughout.
For `Cc1cc(Cl)ccc1C(=O)N(C)c1cccnc1`, the IC50 in data set [1] and in data set [2] was more than 3 µM in each case.
Turning to `O=C1c2ccc(Cl)cc2C2(CC2)N1c1cccnc1`, the figures for the IC50 in data set [1] and in data set [2] were 0.12 µM and 4.45 µM, respectively. Moreover, the Ratio IC50 in data set [3] was determined as 37. Also, the predicted hepatic clearance in data set [4] is 0.21 L/h/kg.
Consider `CCS(=O)(=O)NCc1cncc(N2C(=O)c3ccc(Cl)cc3C2(C)C)c1`, for which the IC50 in data set [1] was found to be 0.092 µM. Besides, in data set [3], the Ratio IC50 is 31.
For the compound `CCC(=O)N[C@@H]1CCCc2c1cncc2N1C(=O)c2ccc(Cl)cc2[C@H]1C`, the IC50 in data set [1] is 0.066 µM; in data set [2], 9.41 µM. In addition, in data set [3], the Ratio IC50 was found to be 143. In data set [4], the predicted hepatic clearance was less than 0.21 L/h/kg. For the same compound, in data set [5], the predicted hepatic clearance (CLH) was 2.74 L/h/kg.
For `CC1(C)c2cc(Cl)ccc2C(=O)N1c1cccnc1` the same measures were 0.108 µM, 4.28 µM, 40, less than 0.21 L/h/kg and 1.5 L/h/kg.
The like results for `CC[C@@H]1c2cc(Cl)ccc2C(=O)N1c1cncc2c1CCC[C@H]2NC(C)=O` were, in that order, 0.007 µM, 0.334 µM, 48, less than 0.21 L/h/kg and less than 1.21 L/h/kg.
For the compound `Cc1ccc(C(=O)Nc2cccnc2)cc1`, the IC50 in data set [1] and in data set [2] was more than 3 µM in each case.
On to `O=C1c2cc(F)c(Cl)cc2CCN1c1cccnc1`, for which the figures for the IC50 in data set [1] and in data set [2] were 0.104 µM and 3.54 µM, respectively. Besides, the Ratio IC50 in data set [3] was 34. Besides, the predicted hepatic clearance in data set [4] was less than 0.21 L/h/kg. Also, in data set [5], the predicted hepatic clearance (CLH) was 1.85 L/h/kg.
Turning to `O=C(Nc1cccnc1)c1ccccc1Cl`, the half-inhibitory concentration (IC50) in data set [1] was 0.967 µM; in data set [2], more than 3 µM. Moreover, the Ratio IC50 in data set [3] was more than 3.
The like results for `CC(=O)N[C@@H]1CCCc2c1cncc2N1C(=O)c2ccc(Cl)cc2[C@H]1C1CC1` were, in that order, 0.1 µM, 22.8 µM and 228.
`CCC(=O)NCc1cncc(N2C(=O)c3ccc(Cl)cc3C2(C)C)c1` had an IC50 in data set [1] of 0.282 µM. The Ratio IC50 in data set [3] stood at 28.
Regarding `CN(C(=O)c1ccc(Cl)cc1F)c1cccnc1`, the IC50 in data set [1] and in data set [2] was more than 3 µM each time.
In the case of `O=C1c2ccc(Cl)cc2C(Cc2ccccc2)N1c1cccnc1` (configuration not stated), the figures for the IC50 in data set [1] and in data set [2] were 1.07 µM and 0.214 µM, respectively. Further, the Ratio IC50 in data set [3] turned out to be 0.2.
As for `CCC(=O)N[C@@H]1CCCc2c1cncc2N1C(=O)c2ccc(Cl)cc2[C@@H]1C`, the half-inhibitory concentration (IC50) turned out to be 0.006 µM in data set [1] and 0.414 µM in data set [2]. Moreover, in data set [3], the Ratio IC50 was 69. In data set [4], the predicted hepatic clearance was less than 0.21 L/h/kg. For the same compound, in data set [5], the predicted hepatic clearance (CLH) is less than 1.21 L/h/kg.
For `CC1c2cc(Cl)ccc2C(=O)N1c1cccnc1` (configuration not stated) the same measures were 0.123 µM, 1.25 µM, 10, 0.732 L/h/kg and 3.99 L/h/kg.

Usually IC50 stands for the midpoint of a concentration-inhibition curve. Read a low IC50 as greater potency in that assay.
